Screening data as filed in PubChem.
Diaph act CS: counter-screen for diaphorase-based assays: diaphorase activators and chemical reducers. Diaphorase/resazurin coupled assay, resorufin fluorescence, 16 min; hits give high values; 1 = vehicle wells, 0 = NADH-free wells. activation factor at 20 µM. 0.005% of 190,000 active;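 active = diaphorase activity raised at least twofold by the compound at 20 µM; inactive = activation factor below 2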
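Material: purified diaphorase enzyme from Clostridium kluyveri / Medium: HEPES pH 7.4 buffer with MgCl2 and Tween 20 / Schedule: enzyme reaction of 16 min at room temperature / Measured by: resorufin fluorescence, excitation 544 nm, emission 590 nm / Evaluation: rise in resorufin formation, marking diaphorase activation or chemical reduction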
L major viab: inhibitors of Leishmania major promastigote growth | Leishmania major promastigotes, resazurin fluorescence viability | inhibition, % at 10 µM | AID 1063 | 9% of 200,000 active; in the data active = inhibition above about 50%;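 note: promastigotes grown with compound for 44 hours at 28 °C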
ROMK primary: human ROMK K+ channel modulation, primary screen; P48048; Tet-inducible ROMK, thallium flux fluorescence; actives lie on both sides; B-score at 10 µM; 2% of 130,000 active; AID 1918;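 active = signal ratio slope over the read window, or its plate-corrected B-score, at least 3 SD from the plate mean, either direction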;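 note: B-score of the F/F0 ratio slope over 7 to 12 s after thallium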
WT yeast gro inh: growth inhibition of WT yeast, mitochondrial fusion screen; mitochondrial fusion phenotypic screen, WT strain; inhibition, % at 10 µM; 2.1% of 190,000 active; in the data active = inhibition above about 58%; tested in S. cerevisiae
Diaphorase inh: diaphorase inhibition or chemical oxidation counter-screen | diaphorase resazurin-to-resorufin fluorescence, NADH, 16 min; bacterial (C. kluyveri) enzyme, not human | inhibition, % at 20 µM | 0.69% of 190,000 active;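 active = primary screen inhibition at 20 µM above a set limit, cut at about 50% in these data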;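 note: plate controls were DMSO with full reaction for no effect and wells lacking NADH for full effect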
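Assay system: diaphorase enzyme from Clostridium kluyveri; Input: enzyme working solution with 0.14 U/mL diaphorase; Timing: 16 min at room temperature; Technique: resorufin fluorescence, excitation 544 nm, emission 590 nm; Benchmarks: positive control minus NADH, DMSO neutral control.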
Cl transport mod: KCC2 (human) Cl- transport modulation | KCC2 cells, thallium flux FluoZin-2 fluorescence | B-score of Tl+ flux slope (higher = more flux/activation; lower = inhibition) at 10 µM | 2.2% of 190,000 active;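 active = thallium flux slope and its plate-corrected score both differing from the plate sample mean at a set confidence after two filtering rounds, in either direction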;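 note: slope of fluorescence scaled to starting intensity during 10 to 20 s after thallium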
Lmaj promast 1uM: L. major promastigote growth inhibition, 1 uM repeat. shares compounds with L major viab. resazurin fluorescence, 48 h. 13% of 1,100 active. inhibition, % at 1 µM;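 active = inhibition above about 50% in both repeat tests, limit read from the data; inconclusive = one repeat under the set limit, the other over it; inactive = both repeats under the set limit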
KCC2 sec1: KCC2 (human) modulation, secondary assay; normalised thallium flux (F/F0 slope) at 10 µM; 15% of 3,700 active; shares compounds with Cl transport mod; HEK293-KCC2, thallium flux, FluoZin2 fluorescence; hits give high values;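 active = thallium flux slope above the same plate's solvent-only control mean plus 3 SD; inconclusive = the two replicate wells disagree; inactive = no significant difference from solvent-only control wells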
KCC2 bumet counter: thallium flux despite bumetanide block in KCC2 cells, secondary assay 3 | shares compounds with Cl transport mod | HEK293-KCC2 + bumetanide/ouabain, thallium flux FluoZin2; hits give high values | normalized thallium flux at 10 µM | 49% of 3,700 active;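 active = thallium entry rate above the same plate's blocked-transporter control wells by more than 3 SD; inconclusive = the two repeat wells disagree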;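 note: raw slope of fluorescence over initial fluorescence between 10 and 20 s after thallium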
KCC2 sec2: confirmation of human KCC2 transport modulators; AID 1715; 23% of 3,700 active; shares compounds with Cl transport mod; HEK293-KCC2, thallium flux FluoZin2 fluorescence; actives lie on both sides; F/F0 rise rate, 10–20 s post-thallium; normalized thallium flux at 10 µM;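 active = thallium flux slope more than 3 SD above or below the plate's solvent-only control mean, mostly below; inconclusive = the two repeat wells disagreed; inactive = no significant shift from solvent-only controls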;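 note: raw slope with 0.1% DMSO as baseline and bumetanide as block control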
HEK293 Tl flux: acts in parental HEK cells, KCC2 counter-screen; HEK293 parental cells, thallium flux FluoZin2, ouabain; baseline-ratio fluorescence slope, 10–20 s after thallium; shares compounds with Cl transport mod; thallium flux rate (normalised fluorescence) at 10 µM; AID 1716; 46% of 3,700 active;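 active = thallium flux rate significantly above the same plate's solvent-only control wells, beyond their mean plus 3 SD; inconclusive = the two replicate wells gave conflicting results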
KCC2 retest ouab: KCC2 (human) modulation, ouabain retest; raw Tl+ flux slope (below DMSO = inhibition, above = activation) at 10 µM; shares compounds with Cl transport mod; HEK293-KCC2, thallium flux FluoZin2 fluorescence; bidirectional: low = inhibitor, high = activator; 48% of 3,700 active;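 active = thallium flux slope beyond 3 SD from same-plate DMSO control mean in most replicates, usually higher, sometimes lower; inconclusive = repeat tests gave conflicting results; inactive = no significant difference from controls in most replicates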;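 note: slope of initial-normalized fluorescence between seconds 10 and 20 after thallium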
HEK293 Tl flux2: parental HEK flux effect, counter-screen 2 | shares compounds with Cl transport mod | HEK293 parental, thallium flux FluoZin-2 fluorescence slope | thallium flux slope at 10 µM | 33% of 3,700 active;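 active = thallium flux slope above the same plate's solvent-control mean plus 3 SD in both duplicate wells; inconclusive = duplicate wells that disagreed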;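 note: run without ouabain in cells lacking the KCC2 cotransporter; slope of fluorescence scaled to its starting value between 10 and 20 s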
ROMK retest: human ROMK channel modulation, retest confirmation; AID 1917; ROMK thallium flux, fluorescence ratio; hits give low values; 54% of 3,000 active; shares compounds with ROMK primary; normalized thallium flux (F/F0 slope) at 10 µM;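 active = Flux at 10 µM at least 3 SD below or above vehicle control mean in one or both replicates; inconclusive = no clear call, values can overlap the other calls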
* hit, by the source's call; u = inconclusive; x = not tested or not shown. An excerpt weighted towards active compounds, which were near 12% of everything screened.

SMILES	Diaph act CS	L major viab	ROMK primary	WT yeast gro inh	Diaphorase inh	Cl transport mod	Lmaj promast 1uM	ROMK retest	others
O=C(CN(Cc1ccccc1F)C(=O)c1ccco1)NCc1ccc(F)cc1	0.8	-2	-0.5	0	22	-0.51	x	x
CSc1c(SCc2ccccc2)cnn(-c2ccccc2)c1=O	0.9	10	-1.4	8	14	-0.82	x	x
CCCn1nnc(NCc2ccc(OCc3cccs3)c(OC)c2)n1	1	5	x	-16	3	-2.9*	x	x	KCC2 sec1=0.0069;KCC2 bumet counter=0.0046;KCC2 sec2=0.028;HEK293 Tl flux=0.0073;KCC2 retest ouab=u;HEK293 Tl flux2=0.01
O=c1c2ccccc2nc2n1CC/C2=C\c1ccccc1[N+](=O)[O-]	0.8	1	x	27	23	x	x	x
COc1ccc(-c2ncccc2O)cc1	1	1	-0.06	1	5	0.14	x	x
CS(=O)(=O)c1ccc(S(=O)CC(=O)OCc2ccccc2)c([N+](=O)[O-])c1 (centres undefined)	0.9	57*	-5.3*	20	6	x	40	0.053*
O=C(Cn1nnc2c(cnn2-c2ccccc2)c1=O)N1CCN(c2ccccc2F)CC1	1	-1	x	x	3	-5.5*	x	x	KCC2 sec1=0.0058;KCC2 bumet counter=u;KCC2 sec2=0.021*;HEK293 Tl flux=0.0068;KCC2 retest ouab=0.014*;HEK293 Tl flux2=0.0092
CC1CCCC(NC(=O)CCn2c(=S)oc3ccccc32)C1C (centres undefined)	x	x	-0.075	x	x	-0.84	x	x	KCC2 sec1=0.0085;KCC2 bumet counter=0.0068;KCC2 sec2=0.032;HEK293 Tl flux=0.0074;KCC2 retest ouab=0.022;HEK293 Tl flux2=u
CCN1C=C(Cc2ccc(OC)cc2)C2=C(C1)C(c1ccc(OC)cc1)C(C#N)=C(N)O2 (centres undefined)	0.9	100*	x	-4	7	0.19	-3	u
CC(C)CCN(C)C1CCN(S(=O)(=O)c2cccc(C(F)(F)F)c2)CC1	1	93*	-2.9*	27	2	-0.19	80*	0.072
Cc1ccc(CNC(=O)Cn2ccc3ccccc3c2=O)o1	0.8	-13	x	0	16	0.86	x	0.073
CCCCCCCCC[n+]1cccc2c3ccccc3ccc21	1.1	101*	-5.7*	54	-10	x	101*	0.042*
Cn1cccc1/C=C1\SC(=Nc2ccc(O)cc2)NC1=O	x	x	-0.55	x	x	-1.1	x	x
CCc1ccnc(NS(=O)(=O)c2ccc3c(c2)CCO3)c1	x	x	x	x	x	-0.68	x	x
CCn1ccnc1CN1CCc2c([nH]c3ccccc23)C1CC(C)C (centres undefined)	1	43	-0.14	57	-1	-0.54	x	x
C=CCNC(=O)C1CCN(c2c([N+](=O)[O-])cc(C(F)(F)F)cc2[N+](=O)[O-])CC1	1.1	-6	x	12	-9	x	x	x	KCC2 sec1=0.011;KCC2 bumet counter=0.0065;KCC2 sec2=0.029;HEK293 Tl flux=0.0077;KCC2 retest ouab=0.03;HEK293 Tl flux2=u
CCOC(=O)c1nc2sc(C)c(C)c2c(=O)[nH]1	0.9	-6	-0.51	12	6	0.55	x	x
CCCc1nn(C)c(C(=O)Nc2ccccc2)c1Cl	0.8	-6	x	-2	17	0.51	x	x
Cc1nc(Nc2ccc3c(c2)OCCO3)c2c(C)c(C)sc2n1	0.7	0	-0.96	1	25	7.1*	x	x	KCC2 sec1=0.0056;KCC2 bumet counter=0.021*;KCC2 sec2=0.039*;HEK293 Tl flux=0.019*;KCC2 retest ouab=0.031*;HEK293 Tl flux2=0.021*
CC1Cc2ccccc2N1C(=O)CSc1nnc(Cc2ccccc2)n1CCc1ccccc1 (centres undefined)	0.8	51*	-3.9*	-16	19	-1.3	4	0.062*
Cc1ccc(C(C)C)c(OCc2nn(CC(=O)c3ccc(Cl)cc3)c3[n+]2CCCCC3)c1	1.4	98*	-7.5*	38	-36	-0.8	11	0.049*
O=S(=O)(CC(CN1CCCCC1)N1CCCCC1)c1ccc2ccccc2c1 (centres undefined)	0.8	99*	-5.8*	-28	16	0.24	u	0.059*
Cc1sc2c(c1C)c(=O)nc1n2Cc2ccccc2-1	0.8	82*	-0.096	-7	22	x	1	x	KCC2 sec1=0.0087;KCC2 bumet counter=0.0062;KCC2 sec2=0.03;HEK293 Tl flux=0.008;KCC2 retest ouab=0.019;HEK293 Tl flux2=0.011
CC(C)(C)c1ccc(C(=O)NCC(=O)OCC(=O)Nc2ccc3c(c2)OCCO3)cc1	0.9	50	-0.37	-11	7	0.75	x	x
COC(=O)c1ccc2c(c1)C(C)(C)C(/C=C/c1ccc(OC)c(OC)c1OC)=[N+]2C	0.7	101*	x	11	26	-1.3	101*	0.058*
SMILES	Diaph act CS	L major viab	ROMK primary	WT yeast gro inh	Diaphorase inh	Cl transport mod	Lmaj promast 1uM	ROMK retest	others
COC(=O)CN1C(c2cccc(Cl)c2)=Nc2ccc(Cl)cc2C1c1ccccc1 (centres undefined)	0.7	60*	x	76*	30	-0.2	29	0.055*
COc1cc(NC(C)CCCN)c2ncccc2c1Oc1ccccc1 (centres undefined)	0.9	101*	-3.6*	21	14	0.46	101*	0.065*
COC1=C(N)C(=O)c2nc(-c3nc(C(=O)O)c(C)c(-c4ccc(OC)c(OC)c4O)c3N)ccc2C1=O	0.3	65*	x	-25	68*	0.56	19	0.057*
Cc1cc(=O)oc2cc(NC(=O)CC3(CC(=O)O)CCCC3)ccc12	x	x	x	x	x	-0.25	x	x
Cc1ccc(C2CC(C(F)(F)F)n3nc(C(=O)NCC4CCCO4)cc3N2)cc1 (centres undefined)	0.8	-2	x	x	22	-4.2*	x	x	KCC2 sec1=0.0072;KCC2 bumet counter=0.005;KCC2 sec2=0.03;HEK293 Tl flux=0.0079;KCC2 retest ouab=0.019;HEK293 Tl flux2=0.011
COC(=O)C(NC(C)=O)(Nc1sc2c(c1C(N)=O)CCCC2)C(F)(F)F (centres undefined)	0.9	-6	0.89	-11	11	x	x	x	KCC2 sec1=0.0082;KCC2 bumet counter=0.0059;KCC2 sec2=0.029;HEK293 Tl flux=0.0069;KCC2 retest ouab=0.02;HEK293 Tl flux2=0.0097
